Tested on: Fibroblast
Test: Multiplex assay against human fibroblast
Assay type: toxicity, cell-based
Summary of the method: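 Tubulin, mitochondrial-mass and membrane-permeability phenotypes are per cents of healthy-nucleus cells. Cells were gated by CellPathfinder machine learning into Hoechst high-intensity objects or normal cells, normal cells into healthy, pyknosed or fragmented nuclei, and pyknosed cells into mitotic or apoptotic. Before that, live cells stained at seeding with Hoechst33342, BioTracker Green Microtubule Cytoskeleton Dye, MitoTracker Red and Annexin V Alexa Fluor 680 were imaged on a CQ1 microscope at 37°C and 5% CO2 after compound addition.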

[1] = 12 h, 1 µM, compound concentration 1 uM, replicate 1
[2] = 12 h, 1 µM, compound concentration 1 uM, replicate 2
[3] = 12 h, 10 µM, compound concentration 10 uM, replicate 1
[4] = 12 h, 10 µM, compound concentration 10 uM, replicate 2
[5] = 24 h, 1 µM, compound concentration 1 uM, replicate 1
[6] = 24 h, 1 µM, compound concentration 1 uM, replicate 2
[7] = 24 h, 10 µM, compound concentration 10 uM, replicate 1
[8] = 24 h, 10 µM, compound concentration 10 uM, replicate 2
[9] = 48 h, 1 µM, compound concentration 1 uM, replicate 1
[10] = 48 h, 1 µM, compound concentration 1 uM, replicate 2
[11] = 48 h, 10 µM, compound concentration 10 uM, replicate 1
[12] = 48 h, 10 µM, compound concentration 10 uM, replicate 2

SMILES: O=C(O)Cc1ccccc1Nc1c(Cl)cccc1Cl [DICLOFENAC]
- Population Apoptotic (%) [1]: 43%
- Population Fragmented Nuclei (%) [1]: 14%
- Population Healthy Nuclei (%) [1]: 67%
- Population Hoechst High Intensity Objects (%) [1]: 0%
- Population Membrane Permeable-Phenotype (%) [1]: 1%
- Population Mitochondria Different-Phenotype (%) [1]: 6%
- Population Mitotic Cells (%) [1]: 56%
- Population Normal (%) [1]: 99%
- Population Pyknosed Nuclei (%) [1]: 17%
- Population Tubulin-Different-Phenotype (%) [1]: 25%
- Population Apoptotic (%) [2]: 33%
- Population Fragmented Nuclei (%) [2]: 25%
- Population Healthy Nuclei (%) [2]: 49%
- Population Hoechst High Intensity Objects (%) [2]: 2%
- Population Membrane Permeable-Phenotype (%) [2]: 7%
- Population Mitotic Cells (%) [2]: 66%
- Population Normal (%) [2]: 97%
- Population Pyknosed Nuclei (%) [2]: 25%
- Population Tubulin-Different-Phenotype (%) [2]: 49%
- Population Apoptotic (%) [3]: 32%
- Population Fragmented Nuclei (%) [3]: 14%
- Population Healthy Nuclei (%) [3]: 68%
- Population Hoechst High Intensity Objects (%) [3]: 0%
- Population Membrane Permeable-Phenotype (%) [3]: 0%
- Population Mitochondria Different-Phenotype (%) [3]: 5%
- Population Mitotic Cells (%) [3]: 68%
- Population Normal (%) [3]: 99%
- Population Pyknosed Nuclei (%) [3]: 17%
- Population Tubulin-Different-Phenotype (%) [3]: 24%
- Population Apoptotic (%) [4]: 38%
- Population Fragmented Nuclei (%) [4]: 36%
- Population Healthy Nuclei (%) [4]: 46%
- Population Hoechst High Intensity Objects (%) [4]: 6%
- Population Membrane Permeable-Phenotype (%) [4]: 16%
- Population Mitochondria Different-Phenotype (%) [4]: 8%
- Population Mitotic Cells (%) [4]: 61%
- Population Normal (%) [4]: 93%
- Population Tubulin-Different-Phenotype (%) [4]: 54%
- Population Apoptotic (%) [5]: 52%
- Population Fragmented Nuclei (%) [5]: 15%
- Population Healthy Nuclei (%) [5]: 66%
- Population Hoechst High Intensity Objects (%) [5]: 2%
- Population Membrane Permeable-Phenotype (%) [5]: 0%
- Population Mitochondria Different-Phenotype (%) [5]: 4%
- Population Mitotic Cells (%) [5]: 47%
- Population Normal (%) [5]: 97%
- Population Pyknosed Nuclei (%) [5]: 17%
- Population Tubulin-Different-Phenotype (%) [5]: 29%
- Population Apoptotic (%) [6]: 35%
- Population Fragmented Nuclei (%) [6]: 28%
- Population Healthy Nuclei (%) [6]: 49%
- Population Hoechst High Intensity Objects (%) [6]: 3%
- Population Membrane Permeable-Phenotype (%) [6]: 12%
- Population Mitochondria Different-Phenotype (%) [6]: 6%
- Population Mitotic Cells (%) [6]: 64%
- Population Normal (%) [6]: 96%
- Population Pyknosed Nuclei (%) [6]: 21%
- Population Tubulin-Different-Phenotype (%) [6]: 50%
- Population Apoptotic (%) [7]: 30%
- Population Fragmented Nuclei (%) [7]: 16%
- Population Healthy Nuclei (%) [7]: 68%
- Population Hoechst High Intensity Objects (%) [7]: 5%
- Population Membrane Permeable-Phenotype (%) [7]: 0%
- Population Mitochondria Different-Phenotype (%) [7]: 5%
- Population Mitotic Cells (%) [7]: 69%
- Population Normal (%) [7]: 94%
- Population Pyknosed Nuclei (%) [7]: 15%
- Population Tubulin-Different-Phenotype (%) [7]: 19%
- Population Apoptotic (%) [8]: 50%
- Population Fragmented Nuclei (%) [8]: 31%
- Population Healthy Nuclei (%) [8]: 50%
- Population Hoechst High Intensity Objects (%) [8]: 2%
- Population Membrane Permeable-Phenotype (%) [8]: 8%
- Population Mitochondria Different-Phenotype (%) [8]: 10%
- Population Mitotic Cells (%) [8]: 50%
- Population Normal (%) [8]: 97%
- Population Pyknosed Nuclei (%) [8]: 18%
- Population Tubulin-Different-Phenotype (%) [8]: 55%
- Population Apoptotic (%) [9]: 85%
- Population Fragmented Nuclei (%) [9]: 21%
- Population Healthy Nuclei (%) [9]: 61%
- Population Hoechst High Intensity Objects (%) [9]: 3%
- Population Membrane Permeable-Phenotype (%) [9]: 4%
- Population Mitochondria Different-Phenotype (%) [9]: 4%
- Population Mitotic Cells (%) [9]: 15%
- Population Normal (%) [9]: 96%
- Population Pyknosed Nuclei (%) [9]: 16%
- Population Tubulin-Different-Phenotype (%) [9]: 24%
- Population Apoptotic (%) [10]: 57%
- Population Fragmented Nuclei (%) [10]: 36%
- Population Healthy Nuclei (%) [10]: 53%
- Population Hoechst High Intensity Objects (%) [10]: 5%
- Population Mitotic Cells (%) [10]: 42%
- Population Normal (%) [10]: 94%
- Population Pyknosed Nuclei (%) [10]: 10%
- Population Tubulin-Different-Phenotype (%) [10]: 44%
- Population Apoptotic (%) [11]: 73%
- Population Fragmented Nuclei (%) [11]: 22%
- Population Healthy Nuclei (%) [11]: 65%
- Population Hoechst High Intensity Objects (%) [11]: 3%
- Population Membrane Permeable-Phenotype (%) [11]: 0%
- Population Mitochondria Different-Phenotype (%) [11]: 3%
- Population Mitotic Cells (%) [11]: 26%
- Population Normal (%) [11]: 96%
- Population Pyknosed Nuclei (%) [11]: 12%
- Population Tubulin-Different-Phenotype (%) [11]: 28%
- Population Apoptotic (%) [12]: 30%
- Population Fragmented Nuclei (%) [12]: 35%
- Population Healthy Nuclei (%) [12]: 50%
- Population Membrane Permeable-Phenotype (%) [12]: 4%
- Population Mitochondria Different-Phenotype (%) [12]: 6%
- Population Mitotic Cells (%) [12]: 69%
- Population Pyknosed Nuclei (%) [12]: 14%
- Population Tubulin-Different-Phenotype (%) [12]: 53%
